Measured values collected from several papers.
Lines come from different studies, so protocols differ. In brackets after ≈: the same amount, converted by molar mass.
Organism: Mycobacterium tuberculosis

SMILES	read-out	strain	tested at	time	quantity	value
Cc1cc(C)nc(-n2nc(C)cc2NC(=O)c2ccc3c(c2)OCO3)n1	microbial growth	H37RV	–	–	MIC50	> 20 µM
COc1nc2ccc(Br)cc2cc1[C@@H](c1ccccc1)[C@@](O)(CCN(C)C)c1cccc2ccccc12	microbial growth	H37RV	–	–	MIC90	0.05 µM (≈ 0.0278 µg/mL)
CCCCCCC#Cc1cncc(-c2nnc(SCc3ccc(Cl)c(F)c3)n2C)c1	microbial growth	ERDMAN	–	–	IC50	5400 nM
[H]/N=C(/N)N[C@H]1[C@H](O)[C@@H](O)[C@H](O[C@@H]2O[C@@H](C)[C@](O)(C=O)[C@H]2O[C@@H]2O[C@@H](CO)[C@H](O)[C@@H](O)[C@@H]2NC)[C@@H](N/C(N)=N\[H])[C@@H]1O	microbial growth	H37RV	–	–	IC50	200 nM
CO[C@H]1/C=C/O[C@@]2(C)Oc3c(C)c(O)c4c(O)c(c(/C=N/N5CCN(C)CC5)c(O)c4c3C2=O)NC(=O)/C(C)=C\C=C\[C@H](C)[C@H](O)[C@@H](C)[C@@H](O)[C@@H](C)[C@H](OC(C)=O)[C@@H]1C	microbial growth	H37RV	12.5 µg/mL	–	inhibition	97%
O=C(C[n+]1cn(Cc2cccc(Cn3c[n+](CC(=O)c4ccccc4)c4ccccc43)n2)c2ccccc21)c1ccccc1	microbial killing	H37RV	–	21 days	MBC	100 µM
CO[C@H]1/C=C/O[C@@]2(C)Oc3c(C)c(O)c4c(O)c(c(/C=N/N5CCN(C)CC5)c(O)c4c3C2=O)NC(=O)/C(C)=C\C=C\[C@H](C)[C@H](O)[C@@H](C)[C@@H](O)[C@@H](C)[C@H](OC(C)=O)[C@@H]1C	microbial growth	ERDMAN	–	–	IC90	35 nM
COC(=O)c1cc(-c2cccc(NC(=S)Nc3cc(C(F)(F)F)cc(C(F)(F)F)c3)c2)on1	microbial growth	ATCC27294 H37RV	–	7 days	MIC	16 µg/mL
O=C(C[n+]1cn(Cc2cccc(Cn3c[n+](CC(=O)c4ccc([N+](=O)[O-])cc4)c4ccccc43)n2)c2ccccc21)c1ccc([N+](=O)[O-])cc1	microbial killing	H37RV	–	21 days	MBC	50 µM
COC(=O)c1cc(-c2ccc(NC(=O)Nc3ccc(Cl)c(Cl)c3)cc2)on1	microbial growth	ATCC27294 H37RV	–	7 days	MIC	0.5 µg/mL
NNC(=O)c1ccncc1	microbial growth	ERDMAN	–	–	IC50	180 nM
COC(=O)c1cc(-c2cccc(NC(=O)Nc3cccc(C#N)c3)c2)on1	microbial growth	ATCC27294 H37RV	–	7 days	MIC	16 µg/mL
O=[N+]([O-])c1ccc(/C(O)=C/C(=S)S)cc1	microbial killing	ATCC27294 H37RV	–	–	MBC	31.2 µg/mL
CCCCCCC#Cc1cncc(-c2nnc(SCc3ccc([N+](=O)[O-])o3)n2C)c1	microbial growth	ERDMAN	–	–	IC90	240 nM
COC(=O)c1cc(-c2cccc(NC(=O)Nc3ccc(F)cc3F)c2)on1	microbial growth	ATCC27294 H37RV	–	7 days	MIC	1 µg/mL
CO[C@H]1/C=C/O[C@@]2(C)Oc3c(C)c(O)c4c(O)c(c(/C=N/N5CCN(C)CC5)c(O)c4c3C2=O)NC(=O)/C(C)=C\C=C\[C@H](C)[C@H](O)[C@@H](C)[C@@H](O)[C@@H](C)[C@H](OC(C)=O)[C@@H]1C	microbial growth	H37RV	–	–	MIC	0.009 µM
CCCCCCNC(=S)Nc1cccc(-c2cc(C(=O)OC)no2)c1	microbial growth	ATCC27294 H37RV	–	7 days	MIC	2 µg/mL

SMILES	read-out	strain	tested at	time	quantity	value
CNc1cc(-n2nc(C(=O)NCCN3C(C)CCCC3C)cc2Nc2cc(NC(=O)c3cncc(C(C)(C)C)c3)ccc2C)ncn1 (stereo not drawn)	microbial killing	H37RV	–	5 days	MBC	1.25 to 2.5 µM
NNC(=O)c1ccncc1	microbial killing	H37RV	–	7 days	MBC	30.7 µg/mL
O=[N+]([O-])c1cc2cc3ccc4oc([N+](=O)[O-])cc4c3cc2o1	microbial killing	H37RV	–	–	MBC	0.062 µg/mL
COC(=O)c1cc(-c2cccc(NC(=O)Nc3cccc(C(F)(F)F)c3)c2)on1	microbial growth	ATCC27294 H37RV	–	7 days	MIC	2 µg/mL
CC[C@@H](CO)NCCN[C@@H](CC)CO	microbial growth	H37RV	–	–	IC50	1510 nM
Cc1cn(-c2cc(C(=O)Nc3ccc(C)c(Nc4nccn4-c4cc(NC5CC5)ncn4)c3)cc(C(F)(F)F)c2)cn1	microbial killing	H37RV	–	5 days	MBC	2.5 to 5 µM
CCCCCCC#Cc1cncc(-c2nnc(SCc3ccc([N+](=O)[O-])cc3)n2C)c1	microbial growth	–	–	–	IC50	1300 nM
CN(CC[C@H](N)CC(=O)N[C@H]1C=C[C@H](n2ccc(N)nc2=O)O[C@@H]1C(=O)O)C(=N)N	microbial growth	H37RA	–	–	IC50	19000 nM
CCOC(=O)c1c(NC(=O)c2c(F)c(F)c(F)c(F)c2F)sc2c1CCN(CC)C2	microbial growth	H37RV	–	–	MIC90	0.23 µM (≈ 0.103 µg/mL)
[H]/N=C(/N)N[C@H]1[C@H](O)[C@@H](O)[C@H](O[C@@H]2O[C@@H](C)[C@](O)(C=O)[C@H]2O[C@@H]2O[C@@H](CO)[C@H](O)[C@@H](O)[C@@H]2NC)[C@@H](N/C(N)=N\[H])[C@@H]1O	microbial growth	ATCC27294 H37RV	–	7 days	MIC	0.5 µg/mL
CCCCCCC#Cc1cncc(-c2nnc(SCc3cc([N+](=O)[O-])cc([N+](=O)[O-])c3)n2C)c1	microbial growth	–	–	–	IC50	61 nM
O=C(C[n+]1ccn(Cc2cccc(Cn3cc[n+](CC(=O)c4ccc([N+](=O)[O-])cc4)c3)n2)c1)c1ccc([N+](=O)[O-])cc1	microbial killing	H37RV	–	21 days	MBC	100 µM
CCCCCCC#Cc1cncc(-c2nnc(SCc3ccc(C#N)cc3)n2C)c1	microbial growth	ERDMAN	–	–	IC90	> 100000 nM
COC(=O)c1cc(-c2cccc(NC(=O)Nc3cccc(Br)c3)c2)on1	microbial growth	ATCC27294 H37RV	–	7 days	MIC	0.5 µg/mL
Cn1c(SCc2ccc(Cl)cc2)nnc1-c1cncc(C#Cc2ccccc2)c1	microbial growth	ERDMAN	–	–	IC90	4400 nM
Cc1ccc(NC(=O)c2cc(N3CCNCC3)cc(C(F)(F)F)c2)cc1Nc1nccn1-c1cc(NC2CC2)ncn1	microbial killing	H37RV	–	5 days	MBC	2.5 to 5 µM
